Assay results taken from ChEMBL document CHEMBL5712088, “Pharmacological inhibition of G9a/GLP restores cognition and reduces oxidative stress, neuroinflammation and β-Amyloid plaques in an early-onset Alzheimer's disease mouse model” (2019).
Active and inactive are the calls of the source.

Tests used:
Mus musculus [1] = assay: Neuroprotective activity in 5XFAD mouse assessed as increase in NRF2 protein level at 5 mg/kg/day, po for 4 weeks by Western blot analysis; assay type: functional, organism-based
Method in brief: (§1)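 Hippocampal lysates, with protease and phosphatase inhibitors, from 8-month-old male 5XFAD mice after 4 weeks at 5 mg/kg/day in drinking water. 15 μg protein resolved on 8-12% SDS-PAGE and blotted to PVDF. Blocked 1 h, primary antibody overnight at 4°C, HRP secondary, ECL detection. Values expressed as % of Wt control. n = 4 per group.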

Mus musculus [2] = assay: Neuroprotective activity in 5XFAD mouse assessed as distance in zone-periphery at 5 mg/kg/day, po for 4 weeks by open field test (reference value: 1450.05+/-133.56 cm); assay type: functional
Mus musculus [3] = assay: Neuroprotective activity in 5XFAD mouse assessed as distance in zone-center at 5 mg/kg/day, po for 4 weeks by open field test (reference value: 87.64+/-8.21 cm); assay type: functional
Mus musculus [4] = assay: Neuroprotective activity in 5XFAD mouse assessed as restoration of locomotor activity at 5 mg/kg/day, po for 4 weeks by open field test (reference value: 1672.36+/-68.84 cm); assay type: functional
Mus musculus [5] = assay: Neuroprotective activity in 5XFAD mouse assessed as increase in vertical activity by measuring number of rearings at 5 mg/kg/day, po for 4 weeks by open field test (reference value: 9.9+/-0.66); assay type: functional
Mus musculus [6] = assay: Neuroprotective activity in 5XFAD mouse assessed as increase in grooming at 5 mg/kg/day, po for 4 weeks by open field test (reference value: 1.2+/-0.25); assay type: functional
Mus musculus [7] = assay: Neuroprotective activity in 5XFAD mouse assessed as defecations at 5 mg/kg/day, po for 4 weeks by open field test (reference value: 0.80+/-0.20 No_Unit); assay type: functional
Mus musculus [8] = assay: Neuroprotective activity in 5XFAD mouse assessed as urinations at 5 mg/kg/day, po for 4 weeks by open field test (reference value: 0); assay type: functional
Mus musculus [9] = assay: Neuroprotective activity in 5XFAD mouse model assessed as reduced cognitive deficit in short term memory at 5 mg/kg/day, po for 4 weeks by novel object recognition test; assay type: functional, organism-based
Method in brief: (§2)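 8-month-old male 5XFAD mice after 4 weeks of 5 mg/kg/day in drinking water. Two-arm 90° maze, habituated 10 min/day for 3 days. 10 min acquisition with two identical objects, then one object replaced after 2 h (short-term) or 24 h (long-term). DI = (TN−TO)/(TN+TO), exploration ≤2 cm. Objects counterbalanced.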

Mus musculus [10] = assay: Neuroprotective activity in 5XFAD mouse model assessed as reduced cognitive deficit in long term memory at 5 mg/kg/day, po for 4 weeks by novel object recognition test; assay type: functional, organism-based; method in brief: as §2
Mus musculus [11] = assay: Neuroprotective activity in cognitive impairment of 5XFAD mouse model assessed as increase in discrimination index at 5 mg/kg/day, po for 4 weeks by novel object location test; assay type: functional, organism-based
Method in brief: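 Object location task in 8-month-old male 5XFAD mice after 4 weeks of 5 mg/kg/day in drinking water. Sessions video-recorded from above. Time sniffing the relocated object (TN) versus the object in the familiar location (TO) was scored. DI = (TN-TO)/(TN+TO).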

Mus musculus [12] = assay: Antialzheimer activity in 5XFAD mouse model assessed as reduction of 5-mC global level in DNA at 5 mg/kg/day, po for 4 weeks; assay type: functional, organism-based
Method in brief: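 8-month-old male 5XFAD mice dosed 5 mg/kg/day via drinking water (1,8% hydroxypropyl-β-cyclodextrin vehicle), 4 weeks. Hippocampal DNA assayed for global 5-mC or 5-hmC by antibody-based ELISA-like colorimetric kit, absorbance 450 nm. Quantified against a standard curve of five control DNA dilutions (0.5–10 ng). n = 4 per group.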

Mus musculus [13] = assay: Neuroprotective activity in 5XFAD mouse assessed as reduction in H3K9me2 level at 5 mg/kg/day, po for 4 weeks by Western blot analysis; assay type: functional, organism-based; method in brief: as §1
Mus musculus [14] = assay: Neuroprotective activity in 5XFAD mouse assessed as increase in Hmox1 gene expression level at 5 mg/kg/day, po for 4 weeks by RT-PCR analysis; assay type: functional, organism-based
Method in brief: (§3)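 Male 5XFAD mice, 8 months old, given 5 mg/kg/day in drinking water with 1,8% 2-hydroxypropyl-β-cyclodextrin for 4 weeks. Hippocampus collected one day after behavioural testing. Trizol RNA, 2 μg reverse-transcribed, TaqMan qPCR with 18 ng cDNA per reaction. ΔΔCt normalized to housekeeping gene. n = 4-6 (Hmox1: 3-6) per group. One-way ANOVA with Dunnett.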

Mus musculus [15] = assay: Neuroprotective activity in 5XFAD mouse assessed as increase in SOD1 protein level at 5 mg/kg/day, po for 4 weeks by Western blot analysis; assay type: functional, organism-based; method in brief: as §1
Mus musculus [16] = assay: Neuroprotective activity in 5XFAD mouse assessed as increase in GPX1 protein level at 5 mg/kg/day, po for 4 weeks by Western blot analysis; assay type: functional, organism-based; method in brief: as §1
Mus musculus [17] = assay: Antioxidant activity in 5XFAD mouse hippocampus assessed as decrease in ROS level at 5 mg/kg/day, po for 4 weeks; assay type: functional, organism-based
Method in brief: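 Hippocampal homogenates from 8-month-old male 5XFAD mice after 4 weeks of 5 mg/kg/day in drinking water (cyclodextrin vehicle). H2O2 concentration measured with a hydrogen peroxide assay kit as an oxidative stress index. n = 3 per group, mean ± SEM.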

Mus musculus [18] = assay: Anti-neuro inflammatory activity in 5XFAD mouse assessed as reduction in Il-6 mRNA expression at 5 mg/kg/day, po for 4 weeks by RT-PCR analysis; assay type: functional, organism-based; method in brief: as §3
Mus musculus [19] = assay: Anti-neuro inflammatory activity in 5XFAD mouse assessed as reduction in TNF-alpha mRNA expression at 5 mg/kg/day, po for 4 weeks by RT-PCR analysis; assay type: functional, organism-based; method in brief: as §3
Mus musculus [20] = assay: Anti-neuro inflammatory activity in 5XFAD mouse assessed as Cxcl10 mRNA expression at 5 mg/kg/day, po for 4 weeks by RT-PCR analysis; assay type: functional, organism-based; method in brief: as §3
Mus musculus [21] = assay: Neuroprotective activity in 5XFAD mouse assessed as no change in Mcp1 mRNA expression at 5 mg/kg/day, po for 4 weeks by RT-PCR analysis; assay type: functional, organism-based; method in brief: as §3
Mus musculus [22] = assay: Neuroprotective activity in 5XFAD mouse assessed as reduction in GFAP protein level by measuring fluorescence intensity at 5 mg/kg/day, po for 4 weeks by immunostaining analysis; assay type: functional, organism-based
Mus musculus [23] = assay: Neuroprotective activity in 5XFAD mouse assessed as no change in IBA1 protein level at 5 mg/kg/day, po for 4 weeks by immunostaining analysis; assay type: functional, organism-based
Mus musculus [24] = assay: Neuroprotective activity in 5XFAD mouse assessed as increase in synaptophysin protein level at 5 mg/kg/day, po for 4 weeks by Western blot analysis; assay type: functional, organism-based; method in brief: as §1
Mus musculus [25] = assay: Neuroprotective activity in 5XFAD mouse assessed as increase in postsynaptic density protein 95 level at 5 mg/kg/day, po for 4 weeks by Western blot analysis; assay type: functional, organism-based; method in brief: as §1
Mus musculus [26] = assay: Neuroprotective activity in 5XFAD mouse assessed as increase in BDNF protein level at 5 mg/kg/day, po for 4 weeks by Western blot analysis; assay type: functional, organism-based; method in brief: as §1
Mus musculus [27] = assay: Neuroprotective activity in 5XFAD mouse assessed as Ngf gene expression at 5 mg/kg/day, po for 4 weeks by RT-PCR analysis; assay type: functional, organism-based; method in brief: as §3
Mus musculus [28] = assay: Neuroprotective activity in 5XFAD mouse assessed as Vgf gene expression at 5 mg/kg/day, po for 4 weeks by RT-PCR analysis; assay type: functional, organism-based; method in brief: as §3
Mus musculus [29] = assay: Neuroprotective activity in 5XFAD mouse assessed as number of beta-amyloid plaques at 5 mg/kg/day, po for 4 weeks relative to control; assay type: functional
Method in brief: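 Male 5XFAD mice, 8 months old, received 5 mg/kg/day in drinking water for 4 weeks. 30 μm brain sections rehydrated in PBS, then stained with 0.3% Thioflavin-S for 20 min at room temperature in the dark.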

Mus musculus [30] = assay: Antialzheimer activity in 5XFAD mouse model assessed as increase in 5-hmC global level in DNA at 5 mg/kg/day, po for 4 weeks

Measured: Activity

COc1cc2c(NC3CCN(C(C)C)CC3)nc(N3CCC(F)(F)CC3)nc2cc1OCCCN1CCCC1
inactive: Mus musculus [20] | Mus musculus [21] | Mus musculus [23]
1623.83 cm: Mus musculus [2]
92.74 cm: Mus musculus [3]
14.29: Mus musculus [5]
active: Mus musculus [1] | Mus musculus [9] | Mus musculus [10] | Mus musculus [11] | Mus musculus [12] | Mus musculus [13] | Mus musculus [14] | Mus musculus [15] | Mus musculus [16] | Mus musculus [17] | Mus musculus [18] | Mus musculus [19] | Mus musculus [22] | Mus musculus [24] | Mus musculus [25] | Mus musculus [26] | Mus musculus [27] | Mus musculus [28] | Mus musculus [30]
3.71: Mus musculus [6]
45%: Mus musculus [29]
2030.46 cm: Mus musculus [4]
0.86: Mus musculus [7]
0: Mus musculus [8]
